Measured values taken from ChEMBL document CHEMBL3817782, “Synthesis, Structural Elucidation, and Biological Evaluation of NSC12, an Orally Available Fibroblast Growth Factor (FGF) Ligand Trap for the Treatment of FGF-Dependent Lung Tumors” (J Med Chem, 2016).
≈ marks a conversion by molar mass, not a printed value. Calls of active or inactive are those of the source. The rule behind the calls is not given here.

Tests used:
[1] = biological target: T1, Fibroblast growth factor 2 (Homo sapiens, UniProt P09038); test: Inhibition of human recombinant FGF2 assessed as reduction in HSPG/FGF2/[…] interaction by measuring FGF2 mediated […]-CHO-flg-1A-luc cell to CHO-K1 cell adhesion incubated for 2 hrs by luciferase assay; type: cell-based
Outline: (§1)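 Wild-type CHO-K1 monolayers fixed in 3% glutaraldehyde for 2 h at 4 °C, quenched with 0.1 M glycine. A745-CHO-flg-1A-luc cells (50 000 cells/cm²) added in serum-free medium plus 10 mM EDTA, with or without 30 ng/mL FGF2, plus increasing compound concentrations in 3% DMSO. Incubated 2 h at 37 °C. Unattached cells washed off; bound-cell luciferase measured. Triplicates.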

[2] = Antiproliferative activity against mouse LLC cells incubated for 48 hrs by PI-staining based flow cytometry; type: functional, cell-based; conditions: Lewis lung carcinoma
Outline: (§2)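 LLC cells kept in DMEM plus 10% heat-inactivated FBS and cultured 48 h with compound in medium plus 1% DMSO final. PI-negative viable cells counted by flow cytometry to give absolute counts.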

NCI-H520 [3] = test: Antiproliferative activity against human NCI-H520 cells incubated for 72 hrs by PI-staining based flow cytometry; type: functional, cell-based; conditions: NCI-H520, 72 h
Outline: (§3)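 H520 cells kept in RPMI plus 10% FBS and cultured 72 h with compound in medium plus 1% DMSO final. Viable PI-negative cells counted by flow cytometry, with absolute counts from the analyzer's counting function.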

Lewis lung carcinoma [4] = test: Antiangiogenic activity against mouse LLC cells xenografted in C57BL/6 mouse assessed as pale appearance at 7.5 mg/kg administered as oral gavage for 7 days daily; type: functional, organism-based
Outline: (§4)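 Eight-week-old C57BL/6 mice given 5 × 10^5 LLC cells sc in the dorsolateral flank in PBS. Dosing started once tumors were palpable: 7.5 mg/kg or vehicle daily by gavage in DMSO/H2O (1:1). Tumors measured in two dimensions, volume taken as (D × d²)/2. At the end, tumors harvested, weighed and photographed. Body weight and clinical signs followed throughout.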

[5] = Kinetic solubility in 3% DMSO solution in PBS at 44 to 100 uM stirred for 5 mins by HPLC-MS/MS analysis; type: physicochemical; conditions: buffer
Outline: (§5)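 Fresh DMSO stocks diluted into PBS to nominal 100, 44, 29, 16 and 8.9 μM, 3% DMSO final. Stirred 5 min (250 rpm, rt), centrifuged to remove undissolved material. Supernatant diluted 1:100 in MeCN containing internal standard (100 nM) and quantified by HPLC–ESI-MS/MS.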

[6] = biological target: T1, Fibroblast growth factor 2; test: Binding affinity to human recombinant FGF2 treated for 4 mins measured after 10 mins by surface plasmon resonance spectroscopic analysis
Outline: (§6)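 Human recombinant FGF2 (20 μg/mL in 10 mM sodium acetate, pH 6.0) coupled to an EDC/NHS-activated CM5 chip, with an ethanolamine-blocked dextran reference cell. Compounds injected at 8–150 μM for 4 min (30 μL/min), then 10 min dissociation. Apparent Kd taken from dose-dependent binding. Samples in PBS with 3% DMSO.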

[7] = Kinetic solubility in 3% DMSO solution in PBS up to 30 uM stirred for 5 mins by HPLC-MS/MS analysis; type: physicochemical; conditions: buffer; outline: as §5
[8] = biological target: T1, Fibroblast growth factor 2; test: Inhibition of human recombinant FGF2 assessed as suppression of FGF2-stimulated FGFR1 phosphorylation in mouse LLC cells at 25 uM incubated for 20 mins by Western blot analysis; type: cell-based
Outline: (§7)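 LLC cells stimulated with FGF2 (30 ng/mL) with or without compound in medium plus 3% DMSO for 20 min. Cells lysed in RIPA buffer with 1% Triton X-100, 0.2% Brij and 1 mM orthovanadate. Immunoblotted with anti-phospho-FGFR1, with β-actin as loading control.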

[9] = Kinetic solubility in DMEM buffer/1% DMSO assessed as recovered drug level at 10 uM after 4 hrs by HPLC-MS/MS analysis; type: physicochemical; conditions: DMEM buffer with 1% DMSO; read-out: Drug recovery
Outline: (§8)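 Fresh DMSO stocks added 1:100 to DMEM plus 0.4% FBS, giving nominal 10, 6 or 3 μM and 1% DMSO final. Stirred 4 h (250 rpm, rt), centrifuged, supernatant diluted 1:100 in MeCN with internal standard. Quantified by HPLC–MS/MS.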

[10] = Dissociation constant, pKa of the compound in methanol-water mixture at 25 +/- 1 degC by potentiometric pH-metric method; type: physicochemical
Outline: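 Potentiometric pH-metric titration in methanol–water mixtures from 40 to 10%. Aqueous pKa extrapolated. Titration curves fitted by nonlinear multiparametric analysis.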

Lewis lung carcinoma [11] = test: Antitumor activity against mouse LLC cells xenografted in C57BL/6 mouse assessed as tumor growth inhibition at 7.5 mg/kg administered as oral gavage for 7 days daily relative to vehicle-treated control; type: functional, organism-based; outline: as §4
Mus musculus [12] = test: Toxicity in C57BL/6 mouse xenografted with mouse LLC cells assessed as effect on body weight at 7.5 mg/kg administered as oral gavage for 7 days daily; type: organism-based; conditions: in vivo, 168 h; outline: as §4
Mus musculus [13] = test: Toxicity in C57BL/6 mouse xenografted with mouse LLC cells assessed as effect on clinical parameters at 7.5 mg/kg administered as oral gavage for 7 days daily; type: organism-based; conditions: in vivo, 168 h; outline: as §4
[14] = Plasma concentration in C57BL/6 mouse at 7.5 mg/kg administered as single dose measured after 30 mins; type: ADME, organism-based
Outline: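 Eight-week-old mice given 7.5 mg/kg orally, with blood drawn 30 min, 2 h and 8 h later. Plasma proteins precipitated with acetonitrile containing internal standard (1:2). Analyte quantified by HPLC–ESI-MS/MS against calibration curves in spiked blank mouse plasma (linear 1–500 nM, LOQ 1 nM). Extraction recovery 90–95%.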

[15] = biological target: T1, Fibroblast growth factor 2; test: Binding affinity to human recombinant FGF2 at 8 to 150 uM treated for 4 mins measured after 10 mins by surface plasmon resonance spectroscopic analysis; outline: as §6
[16] = biological target: T1, Fibroblast growth factor 2; test: Inhibition of human recombinant FGF2 assessed as reduction in HSPG/FGF2/[…] interaction by measuring FGF2 mediated […]-CHO-flg-1A-luc cell to CHO-K1 cell adhesion at 100 uM incubated for 2 hrs by luciferase assay; type: cell-based; outline: as §1
[17] = biological target: T1, Fibroblast growth factor 2; test: Inhibition of human recombinant FGF2 assessed as suppression of FGFR1 phosphorylation in mouse LLC cells at 100 uM incubated for 20 mins by Western blot analysis; type: cell-based; outline: as §7
Lewis lung carcinoma [18] = test: Antiproliferative activity against mouse LLC cells at 0.3 to 10 uM incubated for 48 hrs by PI-staining based flow cytometry; type: functional, cell-based; outline: as §2
NCI-H520 [19] = test: Antiproliferative activity against human NCI-H520 cells at 0.3 to 10 uM incubated for 72 hrs by PI-staining based flow cytometry; type: functional, cell-based; outline: as §3
[20] = Kinetic solubility in DMEM buffer at 10 uM after 4 hrs in presence of EDTA by HPLC-MS/MS analysis; type: physicochemical; conditions: DMEM buffer with EDTA; read-out: Kinetic_solubility
Outline: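 10 μM (nominal) in DMEM plus 0.4% FBS with 2 mM EDTA and 1% DMSO final. Stirred 4 h (250 rpm, rt), then centrifuged. Supernatant diluted 1:100 in MeCN with internal standard and measured by HPLC–MS/MS. Mean of recovered concentration reported with ±.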

[21] = Kinetic solubility in DMEM buffer/1% DMSO assessed as recovered drug level at 6 uM after 4 hrs by HPLC-MS/MS analysis; type: physicochemical; conditions: DMEM buffer with 1% DMSO; read-out: Drug recovery; outline: as §8
[22] = Kinetic solubility in DMEM buffer/1% DMSO assessed as recovered drug level at 3 uM after 4 hrs by HPLC-MS/MS analysis; type: physicochemical; conditions: DMEM buffer with 1% DMSO; read-out: Drug recovery; outline: as §8

T1 sequence (P09038 143-288 limits assumed): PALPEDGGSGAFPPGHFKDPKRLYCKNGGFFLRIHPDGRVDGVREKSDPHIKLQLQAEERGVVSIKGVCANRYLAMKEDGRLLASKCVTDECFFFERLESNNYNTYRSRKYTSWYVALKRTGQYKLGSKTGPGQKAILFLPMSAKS

SMILES | IC50 [1] | IC50 [2] | IC50 (NCI-H520 [3]) | Activity (Lewis lung carcinoma [4]) | Kinetic_solubility [7] | solubility kinetic at 4 h, 10 µM [9] | pKa [10] | TGI (Lewis lung carcinoma [11]) | Activity (Mus musculus [12]) | Activity (Mus musculus [13]) | concentration at 0.5 h [14] | other results
C[C@]12CC[C@H]3[C@@H](CC=C4C[C@@H](O)CC[C@@]43C)[C@@H]1CC[C@@H]2C(O)CC(O)(C(F)(F)F)C(F)(F)F (some centres undefined) | 10 µM | 2 µM | 4.1 µM | Active |  |  |  |  |  |  |  | 
C[C@]12CC[C@H]3[C@@H](CC=C4C[C@@H](O)CC[C@@]43C)[C@@H]1CC[C@@H]2[C@@H](O)CC(O)(C(F)(F)F)C(F)(F)F | 10 µM | 2 µM | 4.1 µM | Active | soluble | 10.7 µM (≈ 5.18 µg/mL) | 9.04 | Active | Non-toxic | Non-toxic | 316 nM | Kinetic_solubility [5]: Insoluble; Activity [6]: Dose-dependent effect; Kd [6]: 40 µM; inhibition [8]: Active
C[C@]12CC[C@H]3[C@@H](CC=C4C[C@@H](O)CC[C@@]43C)[C@@H]1CC[C@@H]2[C@H](O)CC(O)(C(F)(F)F)C(F)(F)F |  |  |  |  | Insoluble | 2.1 µM (≈ 1.02 µg/mL) | 9.08 | inactive | Non-toxic | Non-toxic | 128 nM | Activity [15]: inactive; inhibition [16]: inactive; inhibition [17]: inactive; Activity (Lewis lung carcinoma [18]): inactive; Activity (NCI-H520 [19]): inactive; solubility kinetic at 4 h, 10 µM [20]: 1.73 µM; solubility kinetic at 4 h, 6 µM [21]: 1.7 µM (≈ 0.824 µg/mL); solubility kinetic at 4 h, 3 µM [22]: 1.4 µM (≈ 0.678 µg/mL)
